The record followed here is ChEMBL document CHEMBL1133619, “Use of an additional hydrophobic binding site, the Z site, in the rational drug design of a new class of stronger trypanothione reductase inhibitor, quaternary alkylammonium phenothiazines” (J Med Chem, 2000).

Test [1] addresses T1, Trypanothione reductase (Trypanosoma cruzi, UniProt P28593). The test is described as follows: (§1) Inhibitory activity against Trypanosoma cruzi trypanothione reductase. In a few lines:
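T. cruzi TR, isolated enzyme (3 µg/mL), assayed at 25 °C in 0.02 M HEPES pH 7.25 with 0.15 M KCl, 1 mM EDTA and 0.1 mM NADPH. (ZCGdmapa)2 substrate was used at 0.24, 0.12, 0.06 or 0.03 mM, and Ki was fitted as linear competitive.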

Test [2] relates to Trypanosoma brucei. The test is described as follows: Antiparasitic activity against Trypanosoma brucei. The format is functional. As to conditions: read-out: ED50 (the source's name).
Test [3] addresses T1, Trypanothione reductase. Described as §1. This is another data set of the same source.
The target of test [4] is T2, Glutathione reductase, mitochondrial (Homo sapiens, UniProt P00390).
T2 sequence (P00390 whole entry): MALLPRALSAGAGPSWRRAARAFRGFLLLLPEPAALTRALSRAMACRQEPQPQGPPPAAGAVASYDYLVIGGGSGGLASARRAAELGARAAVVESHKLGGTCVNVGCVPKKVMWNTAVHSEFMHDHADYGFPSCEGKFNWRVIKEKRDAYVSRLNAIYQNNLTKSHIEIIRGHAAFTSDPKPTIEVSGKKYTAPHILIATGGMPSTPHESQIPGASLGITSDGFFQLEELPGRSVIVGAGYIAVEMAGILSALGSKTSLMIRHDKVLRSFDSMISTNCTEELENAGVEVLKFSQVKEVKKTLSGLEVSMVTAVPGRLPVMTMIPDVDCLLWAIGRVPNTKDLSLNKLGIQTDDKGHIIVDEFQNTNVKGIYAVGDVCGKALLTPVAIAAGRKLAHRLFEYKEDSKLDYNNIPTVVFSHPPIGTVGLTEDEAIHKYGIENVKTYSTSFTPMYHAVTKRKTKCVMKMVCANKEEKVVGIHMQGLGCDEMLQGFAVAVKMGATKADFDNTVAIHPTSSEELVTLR
Put plainly: Inhibitory activity against Human Erythrocyte glutathione reductase (GR).

For test [5], the target named is T3, Glutathione reductase, mitochondrial (Homo sapiens) (UniProt P00390).
T3 sequence (whole entry): T2 sequence (P00390 whole entry)
The test is described as follows: Compound at 1 mM was tested for the inhibition of human erythrocyte glutathione reductase; No inhibition.

Test [6] concerns Trypanosoma brucei. Put plainly: Activity against Trypanosoma brucei.
Test [7] has as its system Trypanosoma cruzi. The test is described as follows: Antiparasitic activity against Trypanosoma cruzi at the dose of 1 uM. The format is functional.
The subject of test [8] is Trypanosoma cruzi. The test is described as follows: Antiparasitic activity against Trypanosoma cruzi at the dose of 3 uM. It counts as functional.
Test [9] has as its system Trypanosoma cruzi. Put plainly: Antiparasitic activity against Trypanosoma cruzi. The format is functional. To be noted: read-out: ED50 (the source's name).

Values joined by “and” are separate entries in the source; they are usually repeats but may differ in a detail not shown here. Identical values can stand only once. Active and inactive are the calls of the source. The calls are words filed in the database; no cut-off is given here.

T1 sequence (P28593 whole entry): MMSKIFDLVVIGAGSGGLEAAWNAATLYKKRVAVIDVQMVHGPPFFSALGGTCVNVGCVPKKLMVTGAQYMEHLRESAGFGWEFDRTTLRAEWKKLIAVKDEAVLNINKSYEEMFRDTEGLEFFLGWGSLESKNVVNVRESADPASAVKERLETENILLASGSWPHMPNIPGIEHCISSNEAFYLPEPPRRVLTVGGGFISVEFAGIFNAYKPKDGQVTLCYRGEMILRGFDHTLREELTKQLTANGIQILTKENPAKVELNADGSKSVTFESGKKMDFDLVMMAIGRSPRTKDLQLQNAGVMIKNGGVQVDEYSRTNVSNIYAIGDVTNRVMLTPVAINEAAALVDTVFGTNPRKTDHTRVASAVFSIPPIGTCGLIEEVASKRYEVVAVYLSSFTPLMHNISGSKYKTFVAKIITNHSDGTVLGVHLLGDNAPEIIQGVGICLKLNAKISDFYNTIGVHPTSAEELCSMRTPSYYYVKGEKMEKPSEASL

In test [1], `C[N+](C)(CCCN1c2ccccc2Sc2ccc(Cl)cc21)Cc1ccc(Br)cc1` showed a Ki of 1.5 µM. In test [2], the EC50 is 0.508 µg/mL and 900 nM. In [3], this compound came in with an IC50 of 11.9 µM.
With `C[N+](C)(CCCN1c2ccccc2Sc2ccc(Cl)cc21)CC1CCCCC1`, the inhibitory constant (Ki) in test [4] stood at 2000 µM; in [1] it was 2.3 µM. Besides, the EC50 in test [2] is 0.159 µg/mL and 320 nM. This compound also had an IC50 in [3] of 10.5 µM.
`C[N+](C)(CCCN1c2ccccc2Sc2ccc(Cl)cc21)Cc1ccc(OCc2ccccc2)cc1` came in with an inhibitory constant (Ki) in test [1] of 0.47 µM. Also, the EC50 in [2] was 0.191 µg/mL and 350 nM. The half-inhibitory concentration (IC50) in test [3] is 10.4 µM.
In the case of `C[N+](C)(CCCN1c2ccccc2Sc2ccc(Cl)cc21)Cc1ccc([N+](=O)[O-])cc1.[Cl-]`, in test [1], affinity was put at a Ki of 2.98 µM. Further, the EC50 in test [2] was 0.348 µg/mL and 650 nM. The same compound displayed an IC50 in test [3] of 17.9 µM.
Turning to `C[N+](C)(CCCN1c2ccccc2Sc2ccc(Cl)cc21)Cc1ccc(Cl)cc1`, the Ki worked out at 2200 µM in [4] and 1.7 µM in [1]. In addition, the EC50 in test [2] is 0.675 µg/mL and 1.41 µM. The same compound returned a half-inhibitory concentration (IC50) in [3] of 12.7 µM.
For `Cc1cc(C(=O)C[N+](C)(C)CCCN2c3ccccc3Sc3ccc(Cl)cc32)ccc1Cl`, affinity in test [1] was put at a Ki of 1.43 µM. For the same compound, in [2], the EC50 was 0.159 µg/mL and 280 nM. Further, the IC50 in test [3] was 8.6 µM.
Regarding `C[N+](C)(CCCN1c2ccccc2Sc2ccc(Cl)cc21)Cc1cccc(Cl)c1`, affinity in [1] was put at a Ki of 2.4 µM. Besides, the EC50 in test [2] is 0.245 µg/mL and 470 nM. For the same compound, in [3], the IC50 is 6.6 µM.
In test [1], `COc1cc(C[N+](C)(C)CCCN2c3ccccc3Sc3ccc(Cl)cc32)cc(OC)c1` gave a Ki of 0.77 µM. Moreover, in test [3], 5.4 µM corresponded to half-maximal inhibition (IC50).
For `C[N+](C)(C)CCCN1c2ccccc2Sc2ccc(Cl)cc21`, in [1], the Ki was 1.1 µM. The compound further registered an IC50 in test [3] of 28 µM.
In test [1], `C[N+](C)(CCCN1c2ccccc2Sc2ccc(Cl)cc21)Cc1ccc2ccccc2c1` registered a Ki of 1.55 µM. For the same compound, the EC50 in test [2] was 0.068 µg/mL and 120 nM. Besides, inhibition in [3] was half-maximal at 9.3 µM (IC50).
Compound `Cc1ccc(C[N+](C)(C)CCCN2c3ccccc3Sc3ccc(Cl)cc32)cc1C` had a Ki in test [1] of 0.47 µM. This compound also came in with an IC50 in test [3] of 3.9 µM.
As to `CN(C)CCCN1c2ccccc2Sc2ccc(Cl)cc21`, in [5], the NI result is “inactive”.
In test [1], `C[N+](C)(CCCN1c2ccccc2Sc2ccc(Cl)cc21)CC(=O)C12CC3CC(CC(C3)C1)C2` came in with a Ki of 1.23 µM. Also, it took 12.8 µM to reach half-maximal inhibition in test [3] (IC50).
As for `C[N+](C)(CCCN1c2ccccc2Sc2ccc(Cl)cc21)CC(=O)c1ccc2ccc3cccc4ccc1c2c34`, in [6], the ED50 amounted to 0.475 µg/mL.
The compound `C[N+](C)(CCCN1c2ccccc2Sc2ccc(Cl)cc21)Cc1ccccc1` had a Ki in test [1] of 1.3 µM. Half-maximal inhibition in test [3] (IC50) required 8.02 µM.
`C[N+](C)(CCCN1c2ccccc2Sc2ccc(Cl)cc21)Cc1c(F)c(F)c(F)c(F)c1F` had a Ki in [1] of 1.67 µM. In [2], the EC50 was 1.48 µg/mL and 2.55 µM. The compound further registered an IC50 in test [3] of 10 µM.
As to `C[N+](C)(CCCN1c2ccccc2Sc2ccc(Cl)cc21)Cc1ccc(Cl)c(Cl)c1`, in test [1], the Ki is 0.12 µM. For the same compound, the EC50 in [2] was 0.546 µg/mL and 1.07 µM. This compound came in with an IC50 in [3] of 0.78 µM.
In test [1], `Cc1ccc(C[N+](C)(C)CCCN2c3ccccc3Sc3ccc(Cl)cc32)cc1` displayed an inhibition constant (Ki) of 1.8 µM. Besides, the EC50 in [2] is 0.205 µg/mL and 410 nM. In test [3], this compound gave an IC50 of 10.8 µM.
For `C[N+](C)(CCCN1c2ccccc2Sc2ccc(Cl)cc21)C(c1ccccc1)c1ccccc1`, the Ki in [1] is 0.71 µM. Besides, the EC50 in [2] was 0.035 µg/mL and 62 nM. For the same compound, the 50% inhibitory concentration (IC50) in test [3] amounted to 1.2 µM.
In test [1], `COc1ccc2c(C[N+](C)(C)CCCN3c4ccccc4Sc4ccc(Cl)cc43)cc(=O)oc2c1` displayed an inhibitory constant (Ki) of 0.56 µM. Also, in test [2], the EC50 was 3.11 µg/mL and 5.28 µM. Further, the IC50 in test [3] turned out to be 2.95 µM.
Regarding `CC(C)(C)c1ccc(C[N+](C)(C)CCCN2c3ccccc3Sc3ccc(Cl)cc32)cc1`, at 1 µM the inhibition in test [7] was 59.2%. In addition, in [8], the inhibition at 3 µM was determined as 66.2%. In test [1], the Ki was determined as 0.68 µM. The EC50 in [9] is under 1 µM; in test [2], 0.023 µg/mL and 42 nM. This compound also displayed an IC50 in test [3] of 4.1 µM.

One may read the Ki as the equilibrium dissociation constant of an inhibitor or competing ligand from its target. Usually IC50 stands for the concentration at which inhibition is half-maximal. The term inhibition denotes the share of the control response that was lost under treatment.
